From ChEMBL document CHEMBL4428038, “Overcoming chloroquine resistance in malaria: Design, synthesis and structure-activity relationships of novel chemoreversal agents” (Eur J Med Chem, 2016) come the findings set out here.

One assay deals with Plasmodium falciparum K1. Kind of assay: Inhibition of CRT CVIET haplotype mutant in Plasmodium falciparum K1 isolate MRA-159 infected in erythrocytes assessed as chloroquine-coumarin probe accumulation at 10 uM after 10 hrs by Hoechst 33342 staining based flow cytometry (reference value: 35.57 +/- 3.84%). The assay is classed as cell-based. The arrangement: scale not given: the % may be the effect or the level left. In a few lines: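 Infected erythrocyte cultures at 2.5% hematocrit and 7–12% parasitemia, synchronized to late-ring/early-trophozoite stage, were incubated with chloroquine-coumarin probe plus test agent for 10 h at 37 C. Cells were then washed, resuspended in PBS and read by flow cytometry (405 nm excitation, 450/50 filter). Hoechst-stained duplicate wells set parasitemia. Uptake = % infected erythrocytes fluorescent. Controls: PBS (negative), desipramine and parent compound (positive). ≥3 independent experiments; mean ± SEM.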
(In flow cytometry, cells or beads pass a laser one at a time.)

Assay [1] deals with Plasmodium falciparum. Kind of assay: Intrinsic antimalarial activity against chloroquine-sensitive Plasmodium falciparum 3D7 isolate MRA-102 assessed as reduction in parasite viability at 500 nM. It counts as functional, organism-based.
Assay [2] deals with Plasmodium falciparum. In words: Intrinsic antimalarial activity against chloroquine-sensitive Plasmodium falciparum HB3 isolate MRA-155 assessed as reduction in parasite viability at 500 nM. The assay is classed as functional, organism-based.
For assay [3], the system named is Plasmodium falciparum. Kind of assay: Intrinsic antimalarial activity against intermediate chloroquine-resistant Plasmodium falciparum 7G8 isolate MRA-154 harboring CRT SVMNT haplotype mutant assessed as reduction in parasite viability at 500 nM. The assay is classed as functional, organism-based.
Assay [4] has as its system Plasmodium falciparum. In words: Intrinsic antimalarial activity against chloroquine-resistant Plasmodium falciparum K1 isolate MRA-159 harboring CRT CVIET haplotype mutant assessed as reduction in parasite viability at 500 nM. The assay is classed as functional, organism-based.
Assay [5] relates to Plasmodium falciparum. Kind of assay: Intrinsic antimalarial activity against chloroquine-resistant Plasmodium falciparum Dd2 isolate MRA-156 harboring CRT K76T mutant assessed as reduction in parasite viability at 500 nM. The assay is classed as functional, organism-based.
For assay [6], the system named is Plasmodium falciparum. In words: Intrinsic antimalarial activity against chloroquine/artemisinin-resistant Plasmodium falciparum ARS233 harboring CRT K76T mutant assessed as reduction in parasite viability at 500 nM. The assay is classed as functional, organism-based.
The test system of assay [7] is Plasmodium falciparum. In words: Intrinsic antimalarial activity against chloroquine/artemisinin-resistant Plasmodium falciparum ARS272 harboring CRT K76T mutant assessed as reduction in parasite viability at 500 nM. It counts as functional, organism-based.
Assay [8] relates to Plasmodium falciparum. Kind of assay: Intrinsic antimalarial activity against chloroquine-resistant Plasmodium falciparum NHP4559 harboring CRT K76T mutant assessed as reduction in parasite viability at 500 nM. The assay is classed as functional, organism-based.
The test system of assay [9] is Plasmodium falciparum. Kind of assay: Intrinsic antimalarial activity against chloroquine/artemisinin-resistant Plasmodium falciparum NHP4773 harboring CRT K76T mutant assessed as reduction in parasite viability at 500 nM. The assay is classed as functional, organism-based.

Active and inactive are the calls of the source. No cut-off for these calls is given here.

As to `CC(C)(C)OC(=O)NC1CCN(CCC(C#N)(c2ccccc2)c2ccccc2)CC1`, the Activity in the assay with Plasmodium falciparum K1 came out at 38.8%. Moreover, the outcome in the assay on Plasmodium falciparum [1], with Plasmodium falciparum [2], in the assay on Plasmodium falciparum [3], with Plasmodium falciparum [4], in the assay on Plasmodium falciparum [5] and in the assay on Plasmodium falciparum [6] was inactive. In addition, the result in the assay with Plasmodium falciparum [7], in the assay with Plasmodium falciparum [8] and in the assay with Plasmodium falciparum [9] was inactive.

On to `O=C1/C(=C/c2ccccc2)N2CCC1CC2`, for which the Activity in the assay with Plasmodium falciparum K1 is 39%. Further, the result in the assay with Plasmodium falciparum [1], in the assay on Plasmodium falciparum [2], in the assay on Plasmodium falciparum [3], in the assay with Plasmodium falciparum [4], in the assay on Plasmodium falciparum [5] and in the assay on Plasmodium falciparum [6] was inactive. The outcome in the assay on Plasmodium falciparum [7], in the assay with Plasmodium falciparum [8] and with Plasmodium falciparum [9] was inactive.

Turning to `NCC(CCN1CCC(N)CC1)(c1ccccc1)c1ccccc1`, the Activity in the assay with Plasmodium falciparum K1 worked out at 58.9%. Further, the result with Plasmodium falciparum [1], in the assay on Plasmodium falciparum [2], in the assay with Plasmodium falciparum [3], in the assay with Plasmodium falciparum [4], in the assay with Plasmodium falciparum [5] and with Plasmodium falciparum [6] was inactive. For the same compound, the outcome with Plasmodium falciparum [7], in the assay on Plasmodium falciparum [8] and in the assay on Plasmodium falciparum [9] was inactive.

As for `N#CC(CCN1CCC(N)CC1)(c1ccccc1)c1ccccc1`, the Activity in the assay on Plasmodium falciparum K1 was 58%. Moreover, the outcome in the assay on Plasmodium falciparum [1], in the assay with Plasmodium falciparum [2], in the assay on Plasmodium falciparum [3], with Plasmodium falciparum [4], in the assay on Plasmodium falciparum [5] and in the assay with Plasmodium falciparum [6] was inactive. The outcome in the assay with Plasmodium falciparum [7], with Plasmodium falciparum [8] and in the assay with Plasmodium falciparum [9] was inactive.

With `O=C1C2CCN(CC2)C1C(c1ccccc1)c1ccccc1` (stereo not given), the Activity in the assay on Plasmodium falciparum K1 came out at 49%. Further, the outcome with Plasmodium falciparum [1], in the assay with Plasmodium falciparum [2], in the assay with Plasmodium falciparum [3], with Plasmodium falciparum [4], with Plasmodium falciparum [5] and in the assay on Plasmodium falciparum [6] was inactive. The outcome in the assay with Plasmodium falciparum [7], with Plasmodium falciparum [8] and in the assay with Plasmodium falciparum [9] was inactive.

Turning to `N#CC(CCBr)(c1ccccc1)c1ccccc1`, the Activity with Plasmodium falciparum K1 turned out to be 29.6%. The outcome in the assay with Plasmodium falciparum [1], with Plasmodium falciparum [2], with Plasmodium falciparum [3], in the assay with Plasmodium falciparum [4], in the assay on Plasmodium falciparum [5] and in the assay on Plasmodium falciparum [6] was inactive. The outcome in the assay with Plasmodium falciparum [7], in the assay with Plasmodium falciparum [8] and in the assay on Plasmodium falciparum [9] was inactive.

As for `c1ccc(CNC2C3CCN(CC3)C2Cc2ccccc2)cc1` (mixture of isomers), in the assay on Plasmodium falciparum K1, the Activity was determined as 74.4%. For the same compound, the result with Plasmodium falciparum [1], with Plasmodium falciparum [2], with Plasmodium falciparum [3], in the assay with Plasmodium falciparum [4], in the assay with Plasmodium falciparum [5] and with Plasmodium falciparum [6] was inactive. Besides, the result in the assay with Plasmodium falciparum [7], with Plasmodium falciparum [8] and in the assay with Plasmodium falciparum [9] was inactive.

On to `N#CC(CCN1CCC(O)CC1)(c1ccccc1)c1ccccc1`, for which the Activity in the assay with Plasmodium falciparum K1 was determined as 63.9%. Moreover, the outcome in the assay with Plasmodium falciparum [1], in the assay on Plasmodium falciparum [2], in the assay with Plasmodium falciparum [3], in the assay with Plasmodium falciparum [4], in the assay on Plasmodium falciparum [5] and with Plasmodium falciparum [6] was inactive. Moreover, the outcome with Plasmodium falciparum [7], with Plasmodium falciparum [8] and with Plasmodium falciparum [9] was inactive.

As to `CC(C)(C)OC(=O)N1CCN(C2Cc3ccccc3Sc3ccc(Cl)cc32)CC1` (stereo not given), the Activity with Plasmodium falciparum K1 stood at 43.4%. Besides, the outcome in the assay with Plasmodium falciparum [1], in the assay with Plasmodium falciparum [2], in the assay on Plasmodium falciparum [3], in the assay with Plasmodium falciparum [4], in the assay on Plasmodium falciparum [5] and with Plasmodium falciparum [6] was inactive. Moreover, the outcome with Plasmodium falciparum [7], in the assay with Plasmodium falciparum [8] and in the assay on Plasmodium falciparum [9] was inactive.
